# Experimental data reported in publication PMC13170702 (Nuclear medicine and biology, 2025).
# Assay: organ radiation dose estimates, OLINDA 1.1, ICRP-60
# Assay type: in vivo, human
# Summary of the method: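 Whole-body PET-MR ran as nine scans to 214 min. Organ VOIs were drawn in AMIDE, giving decay-corrected %IA per VOI; remainder = whole body minus measured organs. TIACs came from the exponential model (EXM) in OLINDA 1.1. Per-participant organ doses used 70 kg adult male or 55 kg female models in OLINDA 1.1. Effective dose (mSv) = organ absorbed doses × ICRP-60 tissue weighting factors.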
smiles,measurement,setting,value
"COC(=O)[C@@H](N)CC(=O)Nc1ccc2c(c1)Cc1cc([18F])ccc1-2 [[^18F]RP-115, methyl N^4-(7-[^18F]fluoro-9H-fluoren-2-yl)asparaginate]","Estimated dose, Upper, lower intestine wall","Female n=4, mean±SD",0.0160±0.0012 mGy/MBq
same,"Estimated dose, Urinary bladder wall","Female n=4, mean±SD",0.0588±0.0438 mGy/MBq
same,"Estimated dose, Uterus","Female n=4, mean±SD",0.0569±0.0512 mGy/MBq
same,Effective dose (whole body),M1 (326 MBq),6.74 mSv
same,"Estimated absorbed dose, Adrenals",M1 (326 MBq),6.51 mGy
same,"Estimated absorbed dose, Brain",M1 (326 MBq),5.63 mGy
same,"Estimated absorbed dose, Breasts",M1 (326 MBq),2.73 mGy
same,"Estimated absorbed dose, Gallbladder wall",M1 (326 MBq),9.08 mGy
same,"Estimated absorbed dose, Heart wall",M1 (326 MBq),8.79 mGy
same,"Estimated absorbed dose, Kidneys",M1 (326 MBq),72.0 mGy
same,"Estimated absorbed dose, Liver",M1 (326 MBq),16.0 mGy
same,"Estimated absorbed dose, Lower large intestine wall",M1 (326 MBq),3.45 mGy
same,"Estimated absorbed dose, Lungs",M1 (326 MBq),19.7 mGy
same,"Estimated absorbed dose, Muscle",M1 (326 MBq),3.00 mGy
same,"Estimated absorbed dose, Osteogenic cells",M1 (326 MBq),4.07 mGy
same,"Estimated absorbed dose, Pancreas",M1 (326 MBq),6.41 mGy
same,"Estimated absorbed dose, Red marrow",M1 (326 MBq),3.42 mGy
same,"Estimated absorbed dose, Remainder",M1 (326 MBq),4.10 mGy
same,"Estimated absorbed dose, Skin",M1 (326 MBq),2.10 mGy
same,"Estimated absorbed dose, Small intestine",M1 (326 MBq),13.8 mGy
same,"Estimated absorbed dose, Spleen",M1 (326 MBq),21.3 mGy
same,"Estimated absorbed dose, Stomach wall",M1 (326 MBq),4.33 mGy
same,"Estimated absorbed dose, Testes",M1 (326 MBq),2.12 mGy
same,"Estimated absorbed dose, Thymus",M1 (326 MBq),16.7 mGy
same,"Estimated absorbed dose, Thyroid",M1 (326 MBq),3.39 mGy
same,"Estimated absorbed dose, Upper, lower intestine wall",M1 (326 MBq),5.37 mGy
same,"Estimated absorbed dose, Urinary bladder wall",M1 (326 MBq),3.65 mGy
same,Effective dose (whole body),M2 (289 MBq),5.48 mSv
same,"Estimated absorbed dose, Adrenals",M2 (289 MBq),4.94 mGy
same,"Estimated absorbed dose, Brain",M2 (289 MBq),3.03 mGy
same,"Estimated absorbed dose, Breasts",M2 (289 MBq),2.26 mGy
same,"Estimated absorbed dose, Gallbladder wall",M2 (289 MBq),6.41 mGy
same,"Estimated absorbed dose, Heart wall",M2 (289 MBq),6.46 mGy
same,"Estimated absorbed dose, Kidneys",M2 (289 MBq),37.8 mGy
same,"Estimated absorbed dose, Liver",M2 (289 MBq),16.6 mGy
same,"Estimated absorbed dose, Lower large intestine wall",M2 (289 MBq),2.97 mGy
same,"Estimated absorbed dose, Lungs",M2 (289 MBq),11.0 mGy
same,"Estimated absorbed dose, Muscle",M2 (289 MBq),2.55 mGy
same,"Estimated absorbed dose, Osteogenic cells",M2 (289 MBq),3.58 mGy
same,"Estimated absorbed dose, Pancreas",M2 (289 MBq),4.30 mGy
same,"Estimated absorbed dose, Red marrow",M2 (289 MBq),2.76 mGy
same,"Estimated absorbed dose, Remainder",M2 (289 MBq),3.32 mGy
same,"Estimated absorbed dose, Skin",M2 (289 MBq),1.85 mGy
same,"Estimated absorbed dose, Small intestine",M2 (289 MBq),9.32 mGy
same,"Estimated absorbed dose, Spleen",M2 (289 MBq),7.24 mGy
same,"Estimated absorbed dose, Stomach wall",M2 (289 MBq),3.41 mGy
same,"Estimated absorbed dose, Testes",M2 (289 MBq),2.02 mGy
same,"Estimated absorbed dose, Thymus",M2 (289 MBq),4.68 mGy
same,"Estimated absorbed dose, Thyroid",M2 (289 MBq),2.23 mGy
same,"Estimated absorbed dose, Upper, lower intestine wall",M2 (289 MBq),4.24 mGy
same,"Estimated absorbed dose, Urinary bladder wall",M2 (289 MBq),4.70 mGy
same,Effective dose (whole body),M3 (70.3 MBq),1.52 mSv
same,"Estimated absorbed dose, Adrenals",M3 (70.3 MBq),1.21 mGy
same,"Estimated absorbed dose, Brain",M3 (70.3 MBq),0.820 mGy
same,"Estimated absorbed dose, Breasts",M3 (70.3 MBq),0.560 mGy
same,"Estimated absorbed dose, Gallbladder wall",M3 (70.3 MBq),1.35 mGy
same,"Estimated absorbed dose, Heart wall",M3 (70.3 MBq),1.79 mGy
same,"Estimated absorbed dose, Kidneys",M3 (70.3 MBq),12.7 mGy
same,"Estimated absorbed dose, Liver",M3 (70.3 MBq),2.61 mGy
same,"Estimated absorbed dose, Lower large intestine wall",M3 (70.3 MBq),0.670 mGy
same,"Estimated absorbed dose, Lungs",M3 (70.3 MBq),3.91 mGy
same,"Estimated absorbed dose, Muscle",M3 (70.3 MBq),0.605 mGy
same,"Estimated absorbed dose, Osteogenic cells",M3 (70.3 MBq),0.837 mGy
same,"Estimated absorbed dose, Pancreas",M3 (70.3 MBq),1.33 mGy
same,"Estimated absorbed dose, Red marrow",M3 (70.3 MBq),0.662 mGy
same,"Estimated absorbed dose, Remainder",M3 (70.3 MBq),0.780 mGy
same,"Estimated absorbed dose, Skin",M3 (70.3 MBq),0.434 mGy
same,"Estimated absorbed dose, Small intestine",M3 (70.3 MBq),1.61 mGy
same,"Estimated absorbed dose, Spleen",M3 (70.3 MBq),2.28 mGy
same,"Estimated absorbed dose, Stomach wall",M3 (70.3 MBq),0.815 mGy
same,"Estimated absorbed dose, Testes",M3 (70.3 MBq),0.479 mGy
same,"Estimated absorbed dose, Thymus",M3 (70.3 MBq),1.64 mGy
same,"Estimated absorbed dose, Thyroid",M3 (70.3 MBq),0.643 mGy
same,"Estimated absorbed dose, Upper, lower intestine wall",M3 (70.3 MBq),0.879 mGy
same,"Estimated absorbed dose, Urinary bladder wall",M3 (70.3 MBq),1.96 mGy
same,Effective dose (whole body),M4 (153 MBq),2.89 mSv
same,"Estimated absorbed dose, Adrenals",M4 (153 MBq),3.04 mGy
same,"Estimated absorbed dose, Brain",M4 (153 MBq),2.44 mGy
same,"Estimated absorbed dose, Breasts",M4 (153 MBq),1.31 mGy
same,"Estimated absorbed dose, Gallbladder wall",M4 (153 MBq),3.80 mGy
same,"Estimated absorbed dose, Heart wall",M4 (153 MBq),1.79 mGy
same,"Estimated absorbed dose, Liver",M4 (153 MBq),2.12 mGy
same,"Estimated absorbed dose, Lower large intestine wall",M4 (153 MBq),2.51 mGy
same,"Estimated absorbed dose, Lungs",M4 (153 MBq),4.01 mGy
same,"Estimated absorbed dose, Muscle",M4 (153 MBq),35.0 mGy
same,"Estimated absorbed dose, Osteogenic cells",M4 (153 MBq),5.85 mGy
same,"Estimated absorbed dose, Pancreas",M4 (153 MBq),1.52 mGy
same,"Estimated absorbed dose, Red marrow",M4 (153 MBq),2.02 mGy
same,"Estimated absorbed dose, Remainder",M4 (153 MBq),1.96 mGy
same,"Estimated absorbed dose, Skin",M4 (153 MBq),4.45 mGy
same,"Estimated absorbed dose, Small intestine",M4 (153 MBq),1.69 mGy
same,"Estimated absorbed dose, Spleen",M4 (153 MBq),2.12 mGy
same,"Estimated absorbed dose, Stomach wall",M4 (153 MBq),1.10 mGy
same,"Estimated absorbed dose, Testes",M4 (153 MBq),7.89 mGy
same,"Estimated absorbed dose, Thymus",M4 (153 MBq),1.19 mGy
same,"Estimated absorbed dose, Thyroid",M4 (153 MBq),7.36 mGy
same,"Estimated absorbed dose, Upper, lower intestine wall",M4 (153 MBq),2.17 mGy
same,"Estimated absorbed dose, Urinary bladder wall",M4 (153 MBq),2.81 mGy
same,Effective dose (whole body),"Male n=4, mean±SD",0.0196±0.0019 mSv/MBq
same,"Estimated dose, Adrenals","Male n=4, mean±SD",0.0181±0.00135 mGy/MBq
same,"Estimated dose, Brain","Male n=4, mean±SD",0.0135±0.00305 mGy/MBq
same,"Estimated dose, Breasts","Male n=4, mean±SD",0.00801±0.000253 mGy/MBq
same,"Estimated dose, Gallbladder wall","Male n=4, mean±SD",0.0230±0.00361 mGy/MBq
same,"Estimated dose, Heart wall","Male n=4, mean±SD",0.0214±0.00739 mGy/MBq
same,"Estimated dose, Kidneys","Male n=4, mean±SD",0.142±0.0804 mGy/MBq
same,"Estimated dose, Liver","Male n=4, mean±SD",0.0392±0.0195 mGy/MBq
same,"Estimated dose, Lower, large intestine wall","Male n=4, mean±SD",0.0114±0.00246 mGy/MBq
same,"Estimated dose, Lungs","Male n=4, mean±SD",0.0446±0.0167 mGy/MBq
same,"Estimated dose, Muscle","Male n=4, mean±SD",0.0589±0.100 mGy/MBq
same,"Estimated dose, Osteogenic cells","Male n=4, mean±SD",0.0180±0.0114 mGy/MBq
same,"Estimated dose, Pancreas","Male n=4, mean±SD",0.0156±0.00485 mGy/MBq
same,"Estimated dose, Red marrow","Male n=4, mean±SD",0.0104±0.00124 mGy/MBq
same,"Estimated dose, Remainder","Male n=4, mean±SD",0.0117±0.000634 mGy/MBq
same,"Estimated dose, Skin","Male n=4, mean±SD",0.0114±0.0101 mGy/MBq
same,"Estimated dose, Small intestine","Male n=4, mean±SD",0.0269±0.0137 mGy/MBq
same,"Estimated dose, Spleen","Male n=4, mean±SD",0.0340±0.0226 mGy/MBq
same,"Estimated dose, Stomach wall","Male n=4, mean±SD",0.0108±0.00294 mGy/MBq
same,"Estimated dose, Testes","Male n=4, mean±SD",0.0169±0.0202 mGy/MBq
same,"Estimated dose, Thymus","Male n=4, mean±SD",0.0245±0.0190 mGy/MBq
same,"Estimated dose, Thyroid","Male n=4, mean±SD",0.0178±0.0175 mGy/MBq
same,"Estimated dose, Upper, lower intestine wall","Male n=4, mean±SD",0.0142±0.00181 mGy/MBq
same,"Estimated dose, Urinary bladder wall","Male n=4, mean±SD",0.0180±0.00704 mGy/MBq
